# HNF4A DNA FP: change in binding of human HNF4 alpha to DNA. P41235. HNF4a-FITC DNA binding, fluorescence polarization, 1 h. activity change, % at 10 µM. actives 0.3% (n = 360,000); in the data active = activity change above about 30%, passing the limit was not always enough
# Rin1-Abl PPI inh: inhibitors of human Rin1-Abl protein interaction; P00519+Q13671; inhibition, % at 7.35 µM; AID 588664; actives 0.4% (n = 360,000); TR-FRET Rin1/Abl binding, biochemical; in the data active = inhibition above about 5%, passing the limit was not always enough
# Neddyl block: inhibitors of human cullin neddylation; P61081+Q13564; TR-FRET cullin neddylation, biochemical; inhibition, % at 25 µM; actives 0.58% (n = 360,000); AID 651699; in the data active = inhibition above about 36%
# Target sequence (P61081 whole entry, looked up): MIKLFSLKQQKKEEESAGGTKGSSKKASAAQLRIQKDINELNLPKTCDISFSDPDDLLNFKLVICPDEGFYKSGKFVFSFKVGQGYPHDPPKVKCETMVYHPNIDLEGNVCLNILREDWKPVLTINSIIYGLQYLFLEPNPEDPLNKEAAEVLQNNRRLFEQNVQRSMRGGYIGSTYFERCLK
# Target sequence (Q13564 whole entry, looked up): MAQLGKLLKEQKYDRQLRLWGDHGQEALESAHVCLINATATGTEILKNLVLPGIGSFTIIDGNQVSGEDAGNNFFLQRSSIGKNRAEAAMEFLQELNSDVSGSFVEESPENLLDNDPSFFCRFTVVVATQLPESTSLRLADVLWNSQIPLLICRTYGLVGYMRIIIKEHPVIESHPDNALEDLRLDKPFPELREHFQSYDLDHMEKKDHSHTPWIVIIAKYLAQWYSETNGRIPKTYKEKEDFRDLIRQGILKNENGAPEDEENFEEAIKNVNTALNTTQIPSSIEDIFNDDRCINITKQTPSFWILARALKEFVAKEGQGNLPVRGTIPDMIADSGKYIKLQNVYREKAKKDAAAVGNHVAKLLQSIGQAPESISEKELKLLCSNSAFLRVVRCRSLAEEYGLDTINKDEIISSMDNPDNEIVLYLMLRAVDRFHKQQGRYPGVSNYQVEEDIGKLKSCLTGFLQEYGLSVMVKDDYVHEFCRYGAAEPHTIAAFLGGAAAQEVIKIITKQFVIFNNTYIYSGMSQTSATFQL
# Rpn11 inh: Rpn11 (human) deubiquitinase inhibition | actives 0.59% (n = 360,000) | AID 588493 | human 26S proteasome, Ub4-pepOG fluorescence polarization; 20S core pre-blocked with epoxomicin | O00487 | inhibition, % at 20 µM;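 active = inhibition at 20 µM, scaled to each plate's controls, above about 33%, limit read from the data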
# TPT1 inh: blocks Candida albicans tRNA 2'-phosphotransferase. recombinant caTPT1, FP RNA substrate dephosphorylation. actives 0.81% (n = 300,000). inhibition, % at 5 µM. AID 1962;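 active = inhibition above the mean of all tested compounds plus 3 SD, set per screening campaign, cut at about 24% in these data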;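 note: plate controls were DMSO alone for no effect and ferristatin control at 100 nM for full effect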
# CSN deneddyl inh: blocks human CSN-mediated cullin deneddylation; inhibition, % at 12.5 µM; AID 651999; actives 0.38% (n = 360,000); Q92905; Purified CSN, SCF-Nedd8-OG deneddylation, fluorescence polarization;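 active = pattern-corrected inhibition above about 35%, with an unprinted fluorescence ratio check between 0.5 and 1.5, limit read from the data, passing the limit was not always enough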;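 note: 0% = enzyme with substrate and 100% = substrate without enzyme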
#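 Assay system: Purified human Csn5 enzyme expressed in HEK293T cells | Amount: Enzyme 0.24 nM | Measured by: Fluorescence polarization readout | Medium: Tris/NaCl/DTT buffer, pH 7.5 | Compound dosing: One concentration, 12.5 µM, 0.25% DMSO | Times: 90 min incubation of compound, enzyme and substrate at room temperature | Control set: no-enzyme wells high, enzyme-with-substrate wells low | Read-out: % inhibition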
# caTPT1 confirm: TPT1 (C. albicans) inhibition, confirmation. shares compounds with TPT1 inh. recombinant caTPT1, fluorescence polarization, RNase T1 coupled. inhibition, % at 5 µM. actives 74% (n = 2,400);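 active = inhibition above the primary screen limit, the mean inhibition of all tested compounds plus 3 SD, cut at about 25% in these data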
# RNase T1 counter: blocks Aspergillus oryzae RNase T1, a TPT1 counter-screen | shares compounds with TPT1 inh | RNase T1 cleavage, fluorescence polarization, 1536-well | inhibition, % at 5 µM | actives 83% (n = 2,400) | AID 2153;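 active = inhibition above the solvent-only control well mean plus 3 SD, limit set per screening run, cut at about 23% in these data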;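 note: plate controls were DMSO wells with enzyme for no effect and wells without RNase T1 for full effect; inhibitors block cleavage so intact labeled substrate keeps polarization high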
# Numbers without * were called inactive; · = no result shown. Rows were chosen to be rich in hits. Some 2.4% of all compounds tested hit in one or more screens of this group.
SMILES,HNF4A DNA FP,Rin1-Abl PPI inh,Neddyl block,Rpn11 inh,TPT1 inh,CSN deneddyl inh,caTPT1 confirm,RNase T1 counter
CC(C)C(C(=O)O)N1C(=O)/C(=C/C=C/c2ccco2)SC1=S (configuration not stated),-24,4,10,·,83*,61,88*,64*
O=C(COC(=O)CCN1C(=O)/C(=C\C=C\c2ccccc2)SC1=S)Nc1cc(F)ccc1F,22,4,-5,·,28*,8,33*,42*
O=C(NC[C@@H]1CCCO1)c1cccc2c1C(=O)c1ccc(N3CCOCC3)cc1S2(=O)=O,21,-6,-78,39,·,11,·,·
CN(C)S(=O)(=O)c1cccc(NC(=S)N/N=C/c2cc(Br)ccc2O)c1,14,-1,·,·,25*,21,53*,59*
O=C(N/N=C/c1cccnc1)c1cc2ccccc2o1,1,1,-33,-2,-2,-5,·,·
O=C1c2ccccc2C(=O)N1/N=C/c1ccc(O)c(O)c1O,-6,65*,-19,2,·,23,·,·
COC(=O)c1cc(NC(=O)c2cccc(C(F)(F)F)c2)c(=O)oc1C,2,-1,-3,5,5,-12,·,·
N#C/C(=C/c1ccc(N2CCOCC2)o1)c1nc2ccccc2[nH]1,152,-53,6,·,180*,-13,164*,152*
CCN(CC)c1ccc2cc(C(=O)Nc3ccccn3)c(=O)oc2c1,32,-3,·,-26,135*,-13,109*,112*
N=C1S/C(=C\c2ccc(-c3cccc(Cl)c3)o2)C(=O)N1c1nccs1,-18,1,-7,6,29*,3,32*,35*
COc1cc(/C=C/C(=O)CC(=O)/C=C/c2ccc(O)c(OC)c2)ccc1O,112,4,9,·,139*,111,147*,135*
CN1CCc2c(sc(/N=C/c3cccs3)c2C(N)=O)C1,20,-5,32,-5,39*,-2,43*,56*
CC(=N)c1c(O)c2ccccc2oc1=O,0,-1,4,-4,27*,1,4,5
Cc1cccc(NC(=O)CN2C(=O)N/C(=C/c3ccc(C)s3)C2=O)c1,60*,-1,10,·,83*,24,100*,108*
N#CCOc1ccc2oc(-c3ccco3)cc(=O)c2c1,·,·,·,·,1,·,·,·
COCCN(C(=O)COC(=O)/C=C/c1ccc(OC)c(OC)c1)c1c(N)n(Cc2ccccc2)c(=O)[nH]c1=O,-3,-2,25,-7,1,1,·,·
O=C(c1cccs1)C1CCCN(Cc2nc(Cc3ccccc3F)no2)C1 (configuration not stated),-1,1,-5,-1,0,2,·,·
CCOc1c(C#N)c(C#N)c2nc(C)cc(C)n12,10,2,14,3,21,-3,·,·
O=C(N/N=C/c1cc(Br)ccc1O)Nc1ccccc1,2,1,32,-6,1,-4,·,·
O=S(=O)(/C=C/c1ccccc1)N1CCN(c2nc(-c3ccccc3)nc3ccccc23)CC1,3,-4,8,5,1,3,·,·
COc1cc(/C=C2/C(=O)N(c3ccc(C(=O)O)cc3)N=C2C)cc(OC)c1O,6,0,-1,33,·,16,·,·
N#C/C(=C/c1ccc(N2CCCCC2)o1)C(=O)Nc1ccc(Cl)cc1,118,0,-31,·,187*,100,192*,174*
COc1cc(/C=C/C(=O)OCC(=O)Nc2ccc3c(c2)OCCO3)ccc1O,-1,-3,19,-5,2,0,·,·
Cc1ccc2oc(=O)n(CCOc3ccccc3)c2c1,1,0,-4,4,0,-1,·,·
O=C(CCN1C(=O)S/C(=C\c2ccccc2)C1=O)N1CCOCC1,-1,-7,-24,7,0,2,·,·
